Bioassay records: PubChem BioAssay, several laboratories
The list is not random: actives were taken first. Their share in the collection is about 3.9%.
STAT1 activator: STAT1 signaling activators, primary screen, cell-based, HTS, luciferase reporter; 2.6% of 200,000 active; AID 932, 2007; activation (% of control), % at 5.5 µM; NIH 3T3 STAT1-luciferase reporter, IFN-gamma, luminescence; 100% = IFN-gamma alone, no compound;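 active means activation above the screen-wide mean activation plus 3 SD, cut at about 130% in these data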;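 further: raw ratio to IFN-gamma control signal so 100% means no change and 0% no light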
NF-kB expr up: activators of NF-kB expression in neurons, primary screen, cell-based, HTS | human neuronal cells, NF-kB reporter expression; active compounds read high | fold change at 12.5 µM | 1.6% of 190,000 active | AID 1239, 2008; in the data active means fold change above about 3.3
Pf gamet viab: late stage P. falciparum gametocyte viability inhibitors, primary screen, ATP luminescence, HTS | P. falciparum stage V gametocytes, 24 h | inhibition, % at 10.9 µM | 0.065% of 150,000 active | AID 743093, 2013;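 active means inhibition above the mean plus 3 SD of compounds within the control limits, set per campaign, cut at about 38% in these data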;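 further: 0% = DMSO wells and 100% = medium only without gametocytes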
APP 5'UTR act: activators of APP 5'UTR luciferase reporter, primary screen, SH-SY5Y cells; 1% of 190,000 active; SH-SY5Y APP 5'UTR luciferase reporter, luminescence; zero percent = DMSO vehicle wells; activation, % at 2 µM;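 active means activation above a set limit, based on mean plus 3 SD of controls, cut at about 140% in these data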
STAT3 activator: IL-6 driven STAT3 reporter potentiators, primary screen, U3A cells, luciferase, luminescence, MLSCN library; IL-6 STAT3-luciferase reporter; 100% = signal with IL-6 EC80 alone; 0.91% of 190,000 active; activation (% of control), % at 5.6 µM;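 active means activation above the screen-wide mean of compound activation plus 3 SD, cut at about 130% in these data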;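 further: 0% = background luminescence of wells with medium and substrate only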
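Test system: Human STAT1-deficient U3A cells with stable STAT3-luciferase reporter | Also added: Interleukin-6, 33 ng/mL | Timing: Compound pre-incubation 1 h before IL-6, then 6 h stimulation at 37 °C | Technique: Luciferase reporter luminescence | Read-out: Percent of IL-6-only median luminescence | Benchmarks: IL-6-only wells as 100% reference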
STAT1 blocker: STAT1 signaling inhibitors, primary screen, cell-based, HTS, luciferase reporter; inhibition, % at 5.5 µM; AID 920, 2007; 0.35% of 200,000 active; NIH 3T3 STAT1-luciferase reporter, IFN-gamma, luminescence;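 active means inhibition above a set limit, the mean inhibition across all tested compounds plus 3 SD, cut at about 34% in these data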;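 further: 0% = IFN-gamma with DMSO and 100% = IFN-gamma with 300 µM nifuroxazide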
Starred values were filed as active, the others as inactive; . = no result shown.

SMILES	STAT1 activator	NF-kB expr up	Pf gamet viab	APP 5'UTR act	STAT3 activator	STAT1 blocker
NC1=NC(=O)/C(=C\c2cccnc2)S1	102.7	1.12	27.6	5.0	113.3	-2.8
Cc1ccc(OCC(=O)O/N=C(\N)c2ccccn2)cc1	143.9*	2.51	.	101.4	111.7	-47.2
Cc1noc(C)c1CSc1nc2ccccc2s1	103.9	1.36	-24.4	23.4	96.5	-2.7
O=C(c1ccco1)N1CCc2ccccc21	133.6*	2.26	-22.4	54.6	89.8	-36.1
O=C(Oc1ccccc1/C=C\C(=O)c1cc2ccccc2o1)c1cccc(F)c1	102.5	4*	.	76.3	127.1	-2.8
CCCc1cc2c(=O)c(-c3ccccn3)coc2cc1OC	135.5*	3.86*	.	16.1	98.2	-38.8
CC(C)C(NC(=O)c1ccco1)C(=O)OCC(=O)Nc1ccc(C(N)=O)cc1 (stereo not given)	99.1	1.12	13.5	-17.0	92.2	-0.5
CCOc1cc(C2NN=C(c3ccc(C)cc3)S2)ccc1O (stereo not given)	136.0*	4.8*	0.1	58.6	104.4	-40.2
Cc1ccccc1-c1nc(CN(Cc2c(C)nn(C)c2C)C2CC2)c(C)o1	92.0	0.92	-1.4	-5.1	94.3	6.7
Oc1ccc(/C=C/c2cc(O)cc(O)c2)cc1	96.2	22.6*	.	150.8*	64.7	4.2
CCCOc1ccc(OCCSc2ncccn2)cc1	135.2*	4.24*	.	124.2	93.5	-38.5
CN(C)/C=C1\C(=O)Oc2ccccc2C1=O	.	.	3.2	.	.	.
O=C(NCc1ccccc1)NC(=O)c1ccccc1	104.6	1.68	16.5	9.7	105.3	-5.1
O=C(Nc1ccc(Cl)c(C(F)(F)F)c1)[C@@H]1CC=C[C@@H]2CCN(C3CC3)C(=O)[C@@H]21	.	.	-4.9	.	.	.
Nc1ccc2nc(-c3ccccc3)sc2c1	61.1	2.14	-22.6	107.8	46.4	42.4*
COCCn1c(C)cc(C(=O)COC(=O)c2n[nH]c3ccccc23)c1C	73.9	0.87	-14.6	97.8	33.8	29.1
Nc1nc(CCOc2ccc(F)cc2)cs1	141.4*	1.78	-6.1	30.4	101.6	-48.0
Cc1ccccc1NC(=O)c1ccc([N+](=O)[O-])o1	100.5	3.31*	-8.4	2.2	94.5	-2.1
Fc1ccc(-c2csc(N3CCC(c4ccccc4)C3)n2)cc1 (stereo not given)	147.2*	3.92*	.	42.9	107.3	-52.9
O=C(O)C1CCCCC1C(=O)NCc1ccc(Cl)c(Cl)c1 (stereo not given)	97.6	0.9	-21.7	21.1	98.1	1.0
Cc1ccccc1NC(=S)NC1(C)CCS(=O)(=O)C1 (stereo not given)	97.5	0.96	-1.4	9.8	99.4	2.8
COc1ccc(/C(C)=N/Nc2ccc(F)cc2F)c(O)c1	132.8*	1.16	-4.0	32.5	91.6	-37.3
O=C(c1cccs1)N(C(=O)c1cccs1)c1ccc(Br)cn1	133.9*	4.04*	-12.3	101.8	94.4	-36.8
Cc1cc(C)cc(NC(=O)COC(=O)c2n[nH]c3ccccc23)c1	108.0	1.74	-17.6	25.3	106.4	-10.9
COc1ccc(OCc2cccc(C(=O)NN)c2)cc1	42.8	2.49	10.0	79.8	19.4	65.2*
SMILES	STAT1 activator	NF-kB expr up	Pf gamet viab	APP 5'UTR act	STAT3 activator	STAT1 blocker
CC(c1ccco1)N(C(=O)COc1ccc(Cl)cc1)c1ccccn1 (stereo not given)	101.6	0.99	-15.4	83.2	103.5	-1.8
COc1ccc(/C=C2\N=C(SC)N(c3ccccc3OC)C2=O)cc1	94.6	0.82	10.7	-26.0	97.0	6.5
C(=C\c1ccccc1)/CSc1ccccn1	135.6*	2.17	12.6	54.2	93.8	-38.6
Cc1nccn1CCC(=O)Nc1ccc(Cl)cc1	100.0	1.37	20.5	8.5	103.9	-0.7
c1ccc2nc(-c3nccs3)ccc2c1	131.2*	1.17	5.1	39.1	94.0	-38.1
COc1cccc(CNC(=O)CCC2CCCN(C(=O)c3cc(C4CC4)[nH]n3)C2)c1 (stereo not given)	110.3	1.87	-8.2	13.4	98.4	-13.1
O=C(CCn1nc(-c2ccc(Cl)cc2)c2ccccc2c1=O)NN1CCOCC1	.	.	-0.4	.	.	.
CCc1cc2cc(C(=O)Nc3ccccc3F)sc2s1	146.0*	2.74	-0.6	162.8*	68.7	-50.5
COc1ccc(-c2cc(=O)c3cc(F)ccc3[nH]2)cc1	102.3	1.21	5.8	5.2	104.8	-2.5
CN(C)/C=C1\Oc2ccc3ccccc3c2C1=O	135.4*	3.73*	-14.4	86.3	92.3	-37.4
Brc1cccc(OCCSc2ncccn2)c1	114.2	1.7	-18.6	8.6	89.3	-19.2
O=C(Nc1ccccc1)n1ccc(-c2ccc(-n3ccnc3)cc2)n1	110.8	1.81	-3.1	51.9	103.1	-10.9
COc1ccc(N(CC(=O)NC(C)C)S(=O)(=O)c2ccc(NC(C)=O)cc2)cc1	98.2	0.85	-7.9	.	103.0	2.0
CCCN1C(=O)/C(=C\C=C2/Sc3ccccc3N2CC)SC1=S	101.3	1.29	.	-0.2	92.4	-0.8
O=C1C(C=NCc2ccncc2)=C(O)c2ccccc21	104.6	1.07	.	17.1	108.2	-5.1
Cc1ccc(-c2cn3c(n2)SCC3)cc1	141.0*	4.06*	-4.8	107.2	82.3	-45.5
O=C(N/N=C/C(Cl)=C/c1ccccc1)c1ccccn1	121.8	4.26*	4.9	131.4	82.6	-23.9
C/C(N)=C(/C#N)C(=O)CSc1nnc(-c2ccc3c(c2)OCO3)o1	133.8*	6.9*	14.0	99.7	62.6	-36.8
CC(=O)Nc1ccc2oc(-c3ccccc3Br)nc2c1	121.7	7.34*	.	161.6*	65.1	-23.8
N/C(=N\NS(=O)(=O)c1ccc(Cl)cc1)c1ccccn1	.	.	-11.9	.	.	.
CC(=O)c1c(C)[nH]c(C(=O)Nc2ccc3c(c2)OCCO3)c1C	138.4*	5.47*	-8.5	193.4*	92.0	-41.6
N=c1sccn1CC(=O)Nc1cc(S(=O)(=O)N2CCCC2)ccc1Cl	93.2	1.24	1.6	10.1	110.9	5.9
Cc1ccc2nc(NC(=O)c3cccs3)sc2c1	128.6*	10.6*	.	162.7*	44.1	-29.9
O=C1c2ccccc2C(=O)C1c1ccncc1	126.6	3.8*	-22.7	94.8	70.2	-29.1
COc1ccc(Cc2nc(-c3ccccn3)no2)cc1	120.6	1.8	.	43.5	112.0	-22.9
COc1ccc2[nH]cc(CCNC(=O)c3ccc4ccccc4n3)c2c1	.	.	-3.2	.	.	.
